The M2OR odorant receptor database

Experiments:
Conditions in all cases: stereoisomer not certain
OR10A2 (Homo sapiens) = OR10A2 (Homo sapiens) (UniProt Q9H208)
Procedure, shortened: (§1)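 Transient luciferase assays in mammalian cell lines were common, though methods varied by source. The values come from published papers and their supplementary material, with extra details from the original authors when needed. Responsive refers to a measured signal the original authors judged statistically different from baseline, and non-responsive (inactive) to the remainder.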

OR10A3 (Homo sapiens) = OR10A3 (Homo sapiens) (UniProt P58181)
Chain of OR10A3 (Homo sapiens) (P58181 whole entry): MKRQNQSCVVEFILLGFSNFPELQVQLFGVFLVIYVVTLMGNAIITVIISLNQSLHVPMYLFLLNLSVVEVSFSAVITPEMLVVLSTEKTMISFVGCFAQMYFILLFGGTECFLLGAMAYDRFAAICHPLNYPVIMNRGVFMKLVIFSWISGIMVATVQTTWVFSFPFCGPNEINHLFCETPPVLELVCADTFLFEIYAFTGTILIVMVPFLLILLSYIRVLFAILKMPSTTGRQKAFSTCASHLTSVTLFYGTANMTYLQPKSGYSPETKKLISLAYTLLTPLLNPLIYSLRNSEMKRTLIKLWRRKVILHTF
Procedure, shortened: as §1

OR10A4 (Homo sapiens) = OR10A4 (Homo sapiens) (UniProt Q9H209)
Chain of OR10A4 (Homo sapiens) (Q9H209 whole entry): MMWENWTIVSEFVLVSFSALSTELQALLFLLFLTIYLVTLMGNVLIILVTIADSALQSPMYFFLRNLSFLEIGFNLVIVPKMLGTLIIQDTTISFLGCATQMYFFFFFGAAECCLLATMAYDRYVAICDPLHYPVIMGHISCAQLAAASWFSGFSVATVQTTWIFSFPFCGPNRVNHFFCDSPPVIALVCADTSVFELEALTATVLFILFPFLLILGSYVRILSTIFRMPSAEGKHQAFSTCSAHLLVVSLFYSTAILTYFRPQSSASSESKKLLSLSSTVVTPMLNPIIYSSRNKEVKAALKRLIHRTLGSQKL
Procedure, shortened: as §1

OR10A5 (Homo sapiens) = OR10A5 (Homo sapiens) (UniProt Q9H207)
Chain of OR10A5 (Homo sapiens) (Q9H207 whole entry): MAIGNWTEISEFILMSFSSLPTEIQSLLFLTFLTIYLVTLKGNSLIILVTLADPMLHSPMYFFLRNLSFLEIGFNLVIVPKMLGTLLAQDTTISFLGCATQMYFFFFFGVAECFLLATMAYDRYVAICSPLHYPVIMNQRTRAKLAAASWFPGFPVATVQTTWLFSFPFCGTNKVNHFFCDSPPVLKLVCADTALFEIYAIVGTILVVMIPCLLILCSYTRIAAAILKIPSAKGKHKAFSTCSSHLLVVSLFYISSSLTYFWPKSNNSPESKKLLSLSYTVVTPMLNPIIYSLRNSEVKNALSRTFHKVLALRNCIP
Procedure, shortened: as §1

OR10A6 (Homo sapiens) = OR10A6 (Homo sapiens) (UniProt Q8NH74)
Chain of OR10A6 (Homo sapiens) (Q8NH74 whole entry): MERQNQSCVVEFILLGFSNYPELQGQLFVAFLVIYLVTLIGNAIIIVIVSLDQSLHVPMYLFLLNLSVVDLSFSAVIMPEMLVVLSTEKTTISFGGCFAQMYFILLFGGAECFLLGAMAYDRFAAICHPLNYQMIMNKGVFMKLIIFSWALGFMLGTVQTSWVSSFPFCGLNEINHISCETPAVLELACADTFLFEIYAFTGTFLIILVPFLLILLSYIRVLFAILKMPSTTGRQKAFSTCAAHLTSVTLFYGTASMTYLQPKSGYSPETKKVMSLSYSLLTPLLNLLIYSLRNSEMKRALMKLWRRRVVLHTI
Procedure, shortened: as §1

OR10A7 (Homo sapiens) = OR10A7 (Homo sapiens) (UniProt Q8NGE5)
Chain of OR10A7 (Homo sapiens) (Q8NGE5 whole entry): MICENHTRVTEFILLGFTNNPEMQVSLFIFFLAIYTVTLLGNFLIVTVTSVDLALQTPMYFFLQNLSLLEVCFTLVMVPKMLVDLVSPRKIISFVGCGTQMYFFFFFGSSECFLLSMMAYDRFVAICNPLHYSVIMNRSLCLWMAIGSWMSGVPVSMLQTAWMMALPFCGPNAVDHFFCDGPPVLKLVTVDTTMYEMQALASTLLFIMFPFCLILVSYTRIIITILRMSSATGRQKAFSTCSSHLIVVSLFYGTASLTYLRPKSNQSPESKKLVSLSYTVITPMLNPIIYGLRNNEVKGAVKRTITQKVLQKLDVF
Procedure, shortened: as §1

OR10AD1 (Homo sapiens) = OR10AD1 (Homo sapiens) (UniProt Q8NGE0)
Chain of OR10AD1 (Homo sapiens) (Q8NGE0 whole entry): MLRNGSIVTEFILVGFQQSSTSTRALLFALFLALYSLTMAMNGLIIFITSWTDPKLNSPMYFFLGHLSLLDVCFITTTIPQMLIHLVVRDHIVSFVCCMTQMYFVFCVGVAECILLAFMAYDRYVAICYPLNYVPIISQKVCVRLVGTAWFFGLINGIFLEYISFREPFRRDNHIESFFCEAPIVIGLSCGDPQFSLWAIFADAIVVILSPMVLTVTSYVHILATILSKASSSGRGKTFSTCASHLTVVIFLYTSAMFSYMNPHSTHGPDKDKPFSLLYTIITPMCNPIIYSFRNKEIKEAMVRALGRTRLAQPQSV
Procedure, shortened: as §1

OR10AG1 (Homo sapiens) = OR10AG1 (Homo sapiens) (UniProt Q8NH19)
Chain of OR10AG1 (Homo sapiens) (Q8NH19 whole entry): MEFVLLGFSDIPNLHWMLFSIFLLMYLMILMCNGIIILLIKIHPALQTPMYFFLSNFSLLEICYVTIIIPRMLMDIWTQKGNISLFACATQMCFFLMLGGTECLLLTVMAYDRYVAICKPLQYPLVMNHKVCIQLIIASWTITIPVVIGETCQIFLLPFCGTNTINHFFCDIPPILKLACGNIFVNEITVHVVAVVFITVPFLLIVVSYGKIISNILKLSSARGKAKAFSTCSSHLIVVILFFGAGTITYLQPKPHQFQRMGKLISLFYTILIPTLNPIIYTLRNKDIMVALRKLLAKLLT
Procedure, shortened: as §1

OR10C1 (Homo sapiens) = OR10C1 (Homo sapiens) (UniProt Q96KK4)
Chain of OR10C1 (Homo sapiens) (Q96KK4 whole entry): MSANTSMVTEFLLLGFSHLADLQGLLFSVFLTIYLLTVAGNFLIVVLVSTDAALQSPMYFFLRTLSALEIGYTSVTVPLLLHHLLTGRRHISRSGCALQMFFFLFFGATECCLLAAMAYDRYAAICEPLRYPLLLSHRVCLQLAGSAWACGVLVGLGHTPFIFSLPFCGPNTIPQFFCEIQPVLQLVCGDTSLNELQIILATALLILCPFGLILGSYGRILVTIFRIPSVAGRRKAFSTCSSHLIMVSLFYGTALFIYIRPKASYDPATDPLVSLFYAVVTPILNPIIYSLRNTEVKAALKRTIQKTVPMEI
Procedure, shortened: as §1

OR10AC1 (Homo sapiens) = OR10AC1 (Homo sapiens) (UniProt Q8NH08)
Chain of OR10AC1 (Homo sapiens) (Q8NH08 whole entry): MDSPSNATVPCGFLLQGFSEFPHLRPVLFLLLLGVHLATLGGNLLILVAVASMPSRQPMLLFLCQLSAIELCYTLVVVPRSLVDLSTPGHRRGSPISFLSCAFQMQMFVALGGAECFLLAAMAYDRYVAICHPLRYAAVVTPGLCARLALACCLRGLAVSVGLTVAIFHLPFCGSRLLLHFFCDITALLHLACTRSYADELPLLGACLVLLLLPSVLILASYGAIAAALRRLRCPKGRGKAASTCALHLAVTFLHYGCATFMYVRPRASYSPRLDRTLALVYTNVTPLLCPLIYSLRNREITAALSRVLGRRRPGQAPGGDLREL
Procedure, shortened: as §1

Measured: odorant receptor agonist call;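 also: active if original authors judged signal statistically different from baseline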

Chain of OR10A2 (Homo sapiens) (Q9H208 whole entry): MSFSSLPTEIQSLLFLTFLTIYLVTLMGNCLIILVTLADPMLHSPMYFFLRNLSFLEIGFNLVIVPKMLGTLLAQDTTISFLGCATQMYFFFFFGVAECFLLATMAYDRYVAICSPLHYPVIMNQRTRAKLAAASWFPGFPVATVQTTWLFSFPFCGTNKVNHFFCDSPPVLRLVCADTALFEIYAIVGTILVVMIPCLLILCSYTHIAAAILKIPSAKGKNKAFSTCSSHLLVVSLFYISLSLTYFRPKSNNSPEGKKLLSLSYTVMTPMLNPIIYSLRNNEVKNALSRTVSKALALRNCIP

C=CCOC(=O)Cc1ccccc1
not listed: OR10AC1 (Homo sapiens)
inactive: all other assays above

Cc1c([N+](=O)[O-])c(C)c([N+](=O)[O-])c(C(C)(C)C)c1[N+](=O)[O-]
not listed: OR10A3 (Homo sapiens)
inactive: all other assays above
